Molecules are shown by their SMILES.

Series [1] deals with HL-60. As to the kind of experiment: Antiproliferative activity against human HL60 assessed as reduction in cell growth at 20 uM by CellTiter-non radioactive cell proliferation assay. It is filed as functional.
Series [2] concerns the target T1, Protein deacetylase HDAC6 (Homo sapiens) (UniProt Q9UBN7).
T1 sequence (whole entry): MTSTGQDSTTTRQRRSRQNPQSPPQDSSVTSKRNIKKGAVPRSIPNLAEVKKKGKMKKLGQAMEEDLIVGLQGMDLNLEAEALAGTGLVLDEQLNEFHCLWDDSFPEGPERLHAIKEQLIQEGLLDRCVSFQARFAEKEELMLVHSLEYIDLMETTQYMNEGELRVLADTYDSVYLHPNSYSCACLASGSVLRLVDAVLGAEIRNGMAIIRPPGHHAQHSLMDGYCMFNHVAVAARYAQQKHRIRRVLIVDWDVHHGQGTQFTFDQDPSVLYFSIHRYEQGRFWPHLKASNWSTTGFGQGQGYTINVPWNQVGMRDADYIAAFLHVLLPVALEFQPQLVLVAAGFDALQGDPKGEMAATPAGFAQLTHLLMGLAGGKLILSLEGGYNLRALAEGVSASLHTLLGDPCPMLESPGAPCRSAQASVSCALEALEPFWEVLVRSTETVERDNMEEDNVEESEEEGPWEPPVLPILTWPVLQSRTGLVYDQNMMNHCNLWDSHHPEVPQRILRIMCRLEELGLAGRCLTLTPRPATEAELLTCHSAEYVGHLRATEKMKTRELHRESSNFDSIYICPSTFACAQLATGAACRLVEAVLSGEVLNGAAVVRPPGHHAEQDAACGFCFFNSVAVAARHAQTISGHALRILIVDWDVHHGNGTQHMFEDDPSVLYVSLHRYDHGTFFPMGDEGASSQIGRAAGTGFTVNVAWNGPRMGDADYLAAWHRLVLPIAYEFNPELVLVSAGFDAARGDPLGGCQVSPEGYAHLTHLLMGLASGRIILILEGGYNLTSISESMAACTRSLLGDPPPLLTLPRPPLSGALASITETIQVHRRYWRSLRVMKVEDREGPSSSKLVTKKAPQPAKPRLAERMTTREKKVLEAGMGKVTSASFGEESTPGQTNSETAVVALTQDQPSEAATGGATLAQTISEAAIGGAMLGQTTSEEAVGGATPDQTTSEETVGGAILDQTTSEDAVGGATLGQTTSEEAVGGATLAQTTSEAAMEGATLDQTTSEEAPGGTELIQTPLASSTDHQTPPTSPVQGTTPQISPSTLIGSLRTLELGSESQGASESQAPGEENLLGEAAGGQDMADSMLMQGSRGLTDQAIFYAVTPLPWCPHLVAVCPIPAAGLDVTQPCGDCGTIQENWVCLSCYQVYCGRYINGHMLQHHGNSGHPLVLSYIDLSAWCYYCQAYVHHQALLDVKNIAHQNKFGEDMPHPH
As to the kind of experiment: Inhibition of recombinant human HDAC6 at 10 uM using Z-(Ac)Lys-AMC as substrate after 90 mins by fluorescence based micro plate assay. Put shortly: (§1)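 Recombinant human HDAC1 or HDAC6 incubated 90 min at 37 °C with 10.5 μM ZMAL (Z-(Ac)Lys-AMC) and increasing inhibitor concentrations, using a homogeneous fluorescence assay. Fluorescence read at Ex 390/Em 460 nm.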

The target of series [3] is T1, Protein deacetylase HDAC6 (Homo sapiens). Description: Inhibition of recombinant human HDAC6 at 1 uM using Z-(Ac)Lys-AMC as substrate after 90 mins by fluorescence based micro plate assay. Summed up: as §1
The target in series [4] is T2, Histone deacetylase 1 (Homo sapiens, UniProt Q13547). Description: Inhibition of recombinant human HDAC1 at 1 uM using Z-(Ac)Lys-AMC as substrate after 90 mins by fluorescence based micro plate assay. Summed up:
as §1

Series [5] has as its system HL-60. Description: Antiproliferative activity against human HL60 assessed as reduction in cell growth at 100 uM by CellTiter-non radioactive cell proliferation assay. It is filed as functional.
Series [6] concerns the target T2, Histone deacetylase 1. Description: Inhibition of recombinant human HDAC1 at 10 uM using Z-(Ac)Lys-AMC as substrate after 90 mins by fluorescence based micro plate assay. Summed up:
as §1

Another series concerns HEK293. As to the kind of experiment: Cytotoxicity against human HEK293 assessed as reduction in cell viability incubated for 24 hrs by AlamarBlue assay. It is filed as cell-based. The settings on record: hek293, 24 h. Put shortly:
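HEK293 cells were grown at 37 °C under 5% CO2 in DMEM with 10% FCS and 5 mM glutamine and seeded at 1.5 x 10³ cells per well. Compound at 50 μM was added at once. After 24 h AlamarBlue was added for another 21 h, and fluorescence was read at Ex 560/Em 590 nm. Triplicates over three independent experiments.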

Series [7] has as its system THP-1. As to the kind of experiment: Antiproliferative activity against human THP-1 assessed as reduction in cell growth at 4 uM by CellTiter-non radioactive cell proliferation assay. In kind it is functional.
The test system of series [8] is THP-1. As to the kind of experiment: Antiproliferative activity against human THP-1 assessed as reduction in cell growth at 20 uM by CellTiter-non radioactive cell proliferation assay. In kind it is functional.
In series [9] the test system is THP-1. As to the kind of experiment: Antiproliferative activity against human THP-1 assessed as reduction in cell growth at 100 uM by CellTiter-non radioactive cell proliferation assay. It is filed as functional.

T2 sequence (Q13547 whole entry): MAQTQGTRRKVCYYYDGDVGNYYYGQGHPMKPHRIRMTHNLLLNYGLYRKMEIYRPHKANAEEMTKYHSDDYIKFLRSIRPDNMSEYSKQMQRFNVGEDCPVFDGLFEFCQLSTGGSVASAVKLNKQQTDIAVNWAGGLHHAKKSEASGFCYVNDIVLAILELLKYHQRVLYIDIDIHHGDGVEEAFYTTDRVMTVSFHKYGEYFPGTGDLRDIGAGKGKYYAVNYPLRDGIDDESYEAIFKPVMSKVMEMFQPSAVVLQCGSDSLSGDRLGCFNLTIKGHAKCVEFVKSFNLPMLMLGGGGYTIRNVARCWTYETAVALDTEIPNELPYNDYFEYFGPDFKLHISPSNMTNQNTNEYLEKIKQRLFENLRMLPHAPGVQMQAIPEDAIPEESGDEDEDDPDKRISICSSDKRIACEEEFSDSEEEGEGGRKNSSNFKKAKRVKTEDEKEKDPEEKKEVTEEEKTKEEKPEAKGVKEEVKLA

Usually inhibition stands for how much of the control response was suppressed. `COc1ccc(C(=O)NO)cc1S(=O)(=O)Nc1ccc2c(c1)cc(C)c(=O)n2C`: the inhibition at 20 µM in the series with HL-60 [1] is 10%; with THP-1 [8], 32%. In addition, the inhibition in series [2] came to 64%; in series [3] it was 21%; on Histone deacetylase 1 [4], 6%; at Histone deacetylase 1 [6], 38%. Besides, the values for the inhibition at 100 µM with HL-60 [5] and in the series on THP-1 [9] were 39% and 43%, respectively. Also, in the series on HEK293, the Activity result was “Non-Toxic”. Moreover, the inhibition at 4 µM in the series on THP-1 [7] was 0%.

For the origin of these results see ChEMBL document CHEMBL4765345, “Design, synthesis, and biological evaluation of dual targeting inhibitors of histone deacetylase 6/8 and bromodomain BRPF1” (Eur J Med Chem, 2020).
